PMC3110074 (ACS chemical neuroscience, 2011)
Read-outs that look alike come from different tables or passages of the source.

Tests used:
[1] = cited from earlier work
[2] = tested on: TH positive neurons in the SNpc; settings: intraperitoneal injection; cited from earlier work
[3] = target: monoamine oxidase B (MAO-B) (Homo sapiens, UniProt P27338); test: MAO-B inhibition; assay type: biochemical; settings: read-out: IC50 MAO-B
[4] = Mouse brain penetration time course; assay type: in vivo, C57Bl6 mice; settings: mice, single oral dose 30 mg/kg
[5] = tested on: p-c-jun in substantia nigra tissue lysate; test: ELISA for p-c-jun target modulation after MPTP; assay type: in vivo, C57BL/6J mice; settings: MPTP-treated mice
Procedure, shortened: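 Male C57BL/6J mice (11 weeks, 25–30 g) got the test compound orally 30 min before the first of repeated i.p. MPTP-HCl doses given at 2 h intervals, and were killed 7 h after the first MPTP dose. SN nuclear extracts were made with protease and phosphatase inhibitors and protein was measured by BCA. Phospho-c-jun Ser63 in 30 μg protein was read by ELISA in duplicate against a recombinant p-c-jun standard curve. Groups were compared by two-tailed unpaired t test.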

[6] = Plasma protein binding, monkey; assay type: in vitro ADME
[7] = target: Leucine Rich repeat Kinase 2 (LRRK2) (Homo sapiens, UniProt Q5S007); test: LRRK2 inhibition; assay type: biochemical; settings: up to 10 μM
[8] = Microsomal stability, human; assay type: in vitro ADME; settings: human liver microsomes
[9] = target: CYP P450 2D6 (Homo sapiens, UniProt P10635); test: P450 inhibition 2D6; assay type: in vitro ADME; settings: read-out: IC50 CYP450 2D6
[10] = target: CYP P450 2E1 (Homo sapiens, UniProt P05181); test: P450 inhibition 2E1; assay type: in vitro ADME; settings: read-out: IC50 CYP450 2E1
[11] = target: G2019S LRRK2 (Homo sapiens, UniProt Q5S007, G2019S); test: G2019S LRRK2 inhibition; assay type: biochemical; settings: up to 10 μM
[12] = tested on: 347 kinases; test: Ambit kinase panel screen; assay type: binding; settings: 3 μM
[13] = Plasma protein binding, rat; assay type: in vitro ADME
[14] = target: monoamine oxidase A (MAO-A) (Homo sapiens, UniProt P21397); test: MAO-A inhibition; assay type: biochemical; settings: read-out: IC50 MAO-A
[15] = Microsomal stability, mouse; assay type: in vitro ADME; settings: mouse liver microsomes
[16] = Rat pharmacokinetics; assay type: in vivo, Sprague-Dawley rats; settings: rats
Procedure, shortened: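 Sprague-Dawley rats (n = 3) were dosed 1 mg/kg i.v. or 2 mg/kg by oral gavage. Blood was drawn into EDTA at 5, 15 and 30 min and at 1, 2, 4, 6 and 8 h. Plasma proteins were precipitated with acetonitrile and the test compound quantified by LC-MS/MS. Noncompartmental analysis gave CL, oral bioavailability, Cmax, AUC, t1/2 and Vd.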

[17] = target: PDGFR-β (Homo sapiens, UniProt P09619); test: Ambit kinase panel screen, PDGFR-β; assay type: binding; settings: suggested from Ambit panel at 3 μM
[18] = target: CYP P450 2C9 (Homo sapiens, UniProt P11712); settings: read-out: IC50 CYP450 2C9
[19] = Microsomal stability, rat; assay type: in vitro ADME; settings: rat liver microsomes
[20] = tested on: primary mesencephalic dopaminergic neurons exposed to MPP+; assay type: cell-based, Sprague Dawley rat; settings: for neuroprotective effect (TH-positive neurons): 10 μM MPP+ for 48 hr
Procedure, shortened: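 Ventral mesencephalon from E14 Sprague-Dawley rat embryos was trypsinised (0.25%, 5 min, 37 °C) and triturated. Cells were plated at 200 000/well on poly-D-lysine/laminin in DMEM/10% HIFBS, then switched after 2 h to SATO selection medium for 5 days with daily changes. Test compound (10–1000 nM) was added 15 min before 10 μM MPP+, with 48 h at 37 °C/5% CO2. Cells were fixed in 4% PFA and TH+ neurons counted blinded. Four wells per concentration, three biological replicates; one-way ANOVA.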

[21] = tested on: striatal catecholamine levels; test: Striatal dopamine, DOPAC and HVA levels after MPTP; assay type: in vivo, C57BL/6J mice; settings: MPTP-treated mice, 30 mg/kg, 7 days
[22] = target: KIT (Homo sapiens, UniProt P10721); test: Ambit kinase panel screen, KIT; assay type: binding; settings: suggested from Ambit panel at 3 μM
[23] = Plasma protein binding, mouse; assay type: in vitro ADME
[24] = target: KIT V559D (Homo sapiens, UniProt P10721, V559D); test: Ambit kinase panel screen, KIT V559D; assay type: binding; settings: suggested from Ambit panel at 3 μM
[25] = target: CYP P450 2A6 (Homo sapiens, UniProt P11509); test: P450 inhibition 2A6; assay type: in vitro ADME; settings: read-out: IC50 CYP450 2A6
[26] = Plasma protein binding, human; assay type: in vitro ADME
[27] = target: TYK2 (Homo sapiens, UniProt P29597); test: Ambit kinase panel screen, TYK2; assay type: binding; settings: suggested from Ambit panel at 3 μM
[28] = tested on: c-jun phosphorylation in ventral midbrain; test: Western blot for phospho-c-jun after MPTP; assay type: in vivo, C57BL/6J mice; settings: MPTP-treated mice, 20 mg/kg oral
Procedure, shortened: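 Mice received the test compound orally 30 min before the first i.p. MPTP-HCl dose and were killed 7 h after that dose; two saline, three MPTP and two MPTP+compound mice. Ventral midbrain was dissected and lysed, and 30 μg nuclear-fraction protein was immunoblotted for phospho-c-jun.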

[29] = target: CYP P450 2C8 (Homo sapiens, UniProt P10632); test: P450 inhibition 2C8; assay type: in vitro ADME; settings: read-out: IC50 CYP450 2C8
[30] = target: CYP P450 3A4 (Homo sapiens, UniProt P08684); settings: read-out: IC50 CYP450 3A4
[31] = target: CYP P450 2B6 (Homo sapiens, UniProt P20813); test: P450 inhibition 2B6; assay type: in vitro ADME; settings: read-out: IC50 CYP450 2B6
[32] = target: P-glycoprotein (PGP) (Homo sapiens, UniProt P08183); test: P-glycoprotein substrate assessment; assay type: in vitro ADME
[33] = tested on: p-c-jun in TH-positive neurons of the SNpc; test: Immunohistochemistry for TH and p-c-jun after MPTP; assay type: in vivo, C57BL/6J mice; settings: single oral dose 30 mg/kg, seven hr
Procedure, shortened: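 The test compound was given orally 30 min before repeated i.p. MPTP-HCl (2 h intervals) to male C57BL/6J mice, which were killed 7 h after the first MPTP dose; three mice per group. 16 μm SN sections (bregma −3.0) were incubated overnight at 4 °C with sheep anti-TH (1:50) and rabbit anti-p-c-jun Ser73 (1:100), then 2 h with Alexa 594/488 secondaries (1:500). DAPI was used for normalisation. TH+ neurons with nuclear p-c-jun were counted.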

[34] = target: CYP P450 1A2 (Homo sapiens, UniProt P05177); test: P450 inhibition 1A2; assay type: in vitro ADME; settings: read-out: IC50 CYP450 1A2
[35] = target: CYP P450 2C19 (Homo sapiens, UniProt P33261); settings: read-out: IC50 CYP450 2C19
[36] = cited from earlier work; remark: listed apart in the source

Leucine Rich repeat Kinase 2 (LRRK2), sequence (Q5S007 whole entry): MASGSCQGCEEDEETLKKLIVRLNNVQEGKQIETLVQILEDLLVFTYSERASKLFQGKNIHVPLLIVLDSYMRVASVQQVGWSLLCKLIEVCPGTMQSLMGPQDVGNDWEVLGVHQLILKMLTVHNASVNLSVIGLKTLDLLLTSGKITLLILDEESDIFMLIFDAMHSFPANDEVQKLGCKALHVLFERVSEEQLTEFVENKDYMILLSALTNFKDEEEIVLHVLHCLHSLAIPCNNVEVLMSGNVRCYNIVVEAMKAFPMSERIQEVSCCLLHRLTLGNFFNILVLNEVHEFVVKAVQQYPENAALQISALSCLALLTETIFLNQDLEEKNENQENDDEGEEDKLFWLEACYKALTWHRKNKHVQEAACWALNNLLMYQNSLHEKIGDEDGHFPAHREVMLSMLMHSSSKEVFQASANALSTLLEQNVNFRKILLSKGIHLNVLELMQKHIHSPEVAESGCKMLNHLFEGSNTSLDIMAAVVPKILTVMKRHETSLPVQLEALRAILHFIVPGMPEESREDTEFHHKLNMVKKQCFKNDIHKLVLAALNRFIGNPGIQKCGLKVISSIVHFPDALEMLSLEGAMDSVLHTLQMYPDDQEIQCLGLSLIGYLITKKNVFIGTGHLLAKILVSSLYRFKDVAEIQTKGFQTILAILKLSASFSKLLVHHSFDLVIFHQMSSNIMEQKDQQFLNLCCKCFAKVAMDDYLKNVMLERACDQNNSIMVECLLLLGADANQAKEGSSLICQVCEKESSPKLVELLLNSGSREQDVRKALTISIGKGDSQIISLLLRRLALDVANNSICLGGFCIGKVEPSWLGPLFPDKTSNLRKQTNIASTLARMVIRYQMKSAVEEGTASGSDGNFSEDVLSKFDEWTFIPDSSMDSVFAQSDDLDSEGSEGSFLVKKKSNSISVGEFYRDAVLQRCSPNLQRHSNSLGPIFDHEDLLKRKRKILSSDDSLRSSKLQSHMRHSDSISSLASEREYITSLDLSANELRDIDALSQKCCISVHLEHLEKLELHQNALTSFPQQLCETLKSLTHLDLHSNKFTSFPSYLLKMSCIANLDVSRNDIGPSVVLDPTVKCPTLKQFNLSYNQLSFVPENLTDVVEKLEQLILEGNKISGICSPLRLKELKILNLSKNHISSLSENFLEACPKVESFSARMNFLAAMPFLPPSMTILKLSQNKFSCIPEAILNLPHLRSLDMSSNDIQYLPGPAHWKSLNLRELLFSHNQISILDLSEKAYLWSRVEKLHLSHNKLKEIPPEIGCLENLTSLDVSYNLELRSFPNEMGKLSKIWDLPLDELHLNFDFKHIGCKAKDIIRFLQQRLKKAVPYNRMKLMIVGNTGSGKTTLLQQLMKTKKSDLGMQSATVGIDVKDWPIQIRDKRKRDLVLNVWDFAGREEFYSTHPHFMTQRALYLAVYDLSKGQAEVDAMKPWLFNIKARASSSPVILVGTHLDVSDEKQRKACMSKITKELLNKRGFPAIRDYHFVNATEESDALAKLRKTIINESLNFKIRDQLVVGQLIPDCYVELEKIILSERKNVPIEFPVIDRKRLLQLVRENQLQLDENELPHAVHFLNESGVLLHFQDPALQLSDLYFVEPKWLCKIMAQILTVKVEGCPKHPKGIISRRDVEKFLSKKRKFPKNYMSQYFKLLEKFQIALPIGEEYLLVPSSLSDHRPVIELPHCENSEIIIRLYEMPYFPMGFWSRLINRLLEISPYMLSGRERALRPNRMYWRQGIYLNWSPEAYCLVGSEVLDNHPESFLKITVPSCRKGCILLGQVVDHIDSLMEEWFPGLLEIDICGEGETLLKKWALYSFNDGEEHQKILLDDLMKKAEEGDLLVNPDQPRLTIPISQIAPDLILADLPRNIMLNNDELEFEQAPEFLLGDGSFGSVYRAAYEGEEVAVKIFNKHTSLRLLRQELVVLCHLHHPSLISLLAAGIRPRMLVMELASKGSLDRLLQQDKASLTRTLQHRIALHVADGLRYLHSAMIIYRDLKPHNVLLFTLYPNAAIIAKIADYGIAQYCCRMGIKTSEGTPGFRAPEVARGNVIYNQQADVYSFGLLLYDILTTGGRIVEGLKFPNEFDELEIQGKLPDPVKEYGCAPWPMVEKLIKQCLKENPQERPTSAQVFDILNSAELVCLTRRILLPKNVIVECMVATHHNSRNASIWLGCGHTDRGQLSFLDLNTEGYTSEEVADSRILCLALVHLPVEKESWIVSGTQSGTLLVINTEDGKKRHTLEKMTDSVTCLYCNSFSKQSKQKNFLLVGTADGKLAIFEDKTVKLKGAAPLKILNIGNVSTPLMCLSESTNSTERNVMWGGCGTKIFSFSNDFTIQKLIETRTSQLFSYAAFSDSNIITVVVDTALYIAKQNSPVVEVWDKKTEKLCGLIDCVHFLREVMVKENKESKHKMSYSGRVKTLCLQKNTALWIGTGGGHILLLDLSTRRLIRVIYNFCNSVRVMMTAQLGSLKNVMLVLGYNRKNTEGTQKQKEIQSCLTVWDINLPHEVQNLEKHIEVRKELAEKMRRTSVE
CYP P450 2B6, sequence (P20813 whole entry): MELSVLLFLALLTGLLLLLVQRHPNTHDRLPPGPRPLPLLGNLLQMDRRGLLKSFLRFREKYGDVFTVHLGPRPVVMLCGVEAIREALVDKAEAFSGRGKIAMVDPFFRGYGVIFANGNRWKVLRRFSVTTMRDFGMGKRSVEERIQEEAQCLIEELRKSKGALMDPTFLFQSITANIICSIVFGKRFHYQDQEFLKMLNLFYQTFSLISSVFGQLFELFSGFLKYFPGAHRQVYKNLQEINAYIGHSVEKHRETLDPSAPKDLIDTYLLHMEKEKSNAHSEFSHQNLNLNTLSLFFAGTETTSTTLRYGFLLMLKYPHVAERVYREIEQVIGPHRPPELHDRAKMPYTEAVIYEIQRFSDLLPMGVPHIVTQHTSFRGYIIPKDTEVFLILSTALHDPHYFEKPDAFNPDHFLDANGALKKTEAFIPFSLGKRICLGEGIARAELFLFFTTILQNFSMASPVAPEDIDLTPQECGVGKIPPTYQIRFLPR
KIT, sequence (P10721 26-976): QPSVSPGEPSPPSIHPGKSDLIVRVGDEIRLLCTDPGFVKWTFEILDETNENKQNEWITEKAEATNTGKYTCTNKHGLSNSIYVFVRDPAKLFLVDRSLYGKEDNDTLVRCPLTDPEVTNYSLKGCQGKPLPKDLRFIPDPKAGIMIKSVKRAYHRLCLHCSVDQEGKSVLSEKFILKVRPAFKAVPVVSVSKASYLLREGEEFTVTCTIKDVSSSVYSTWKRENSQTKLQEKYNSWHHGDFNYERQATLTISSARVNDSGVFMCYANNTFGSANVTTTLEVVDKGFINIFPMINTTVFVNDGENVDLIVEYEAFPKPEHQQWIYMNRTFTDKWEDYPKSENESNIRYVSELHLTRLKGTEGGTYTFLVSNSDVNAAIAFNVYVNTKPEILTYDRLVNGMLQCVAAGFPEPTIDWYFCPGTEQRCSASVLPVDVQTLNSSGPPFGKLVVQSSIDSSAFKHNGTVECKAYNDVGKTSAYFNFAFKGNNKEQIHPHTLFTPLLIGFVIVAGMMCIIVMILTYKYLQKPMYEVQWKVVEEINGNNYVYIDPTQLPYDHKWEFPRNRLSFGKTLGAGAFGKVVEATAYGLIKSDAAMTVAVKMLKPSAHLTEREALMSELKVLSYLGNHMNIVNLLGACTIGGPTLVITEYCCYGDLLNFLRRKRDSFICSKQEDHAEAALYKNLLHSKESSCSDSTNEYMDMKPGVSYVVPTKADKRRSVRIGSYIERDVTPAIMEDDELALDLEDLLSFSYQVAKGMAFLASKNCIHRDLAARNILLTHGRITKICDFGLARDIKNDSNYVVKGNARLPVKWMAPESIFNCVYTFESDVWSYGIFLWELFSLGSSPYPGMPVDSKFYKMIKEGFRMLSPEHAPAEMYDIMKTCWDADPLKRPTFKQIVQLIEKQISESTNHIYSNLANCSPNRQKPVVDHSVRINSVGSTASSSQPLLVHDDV
CYP P450 2D6, sequence (P10635 whole entry): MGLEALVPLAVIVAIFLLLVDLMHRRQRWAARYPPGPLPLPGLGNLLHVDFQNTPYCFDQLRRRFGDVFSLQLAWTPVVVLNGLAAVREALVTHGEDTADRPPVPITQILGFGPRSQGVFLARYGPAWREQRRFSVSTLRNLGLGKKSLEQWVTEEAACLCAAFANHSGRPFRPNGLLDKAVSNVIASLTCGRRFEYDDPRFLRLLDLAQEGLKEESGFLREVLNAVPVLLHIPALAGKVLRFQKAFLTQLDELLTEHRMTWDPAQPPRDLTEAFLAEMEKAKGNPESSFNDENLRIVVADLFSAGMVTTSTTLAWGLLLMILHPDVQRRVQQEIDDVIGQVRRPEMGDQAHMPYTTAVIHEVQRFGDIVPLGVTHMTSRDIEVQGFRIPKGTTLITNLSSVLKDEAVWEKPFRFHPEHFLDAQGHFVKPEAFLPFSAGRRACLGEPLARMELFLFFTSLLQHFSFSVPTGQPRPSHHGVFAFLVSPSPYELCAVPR
monoamine oxidase B (MAO-B), sequence (P27338 whole entry, species assumed): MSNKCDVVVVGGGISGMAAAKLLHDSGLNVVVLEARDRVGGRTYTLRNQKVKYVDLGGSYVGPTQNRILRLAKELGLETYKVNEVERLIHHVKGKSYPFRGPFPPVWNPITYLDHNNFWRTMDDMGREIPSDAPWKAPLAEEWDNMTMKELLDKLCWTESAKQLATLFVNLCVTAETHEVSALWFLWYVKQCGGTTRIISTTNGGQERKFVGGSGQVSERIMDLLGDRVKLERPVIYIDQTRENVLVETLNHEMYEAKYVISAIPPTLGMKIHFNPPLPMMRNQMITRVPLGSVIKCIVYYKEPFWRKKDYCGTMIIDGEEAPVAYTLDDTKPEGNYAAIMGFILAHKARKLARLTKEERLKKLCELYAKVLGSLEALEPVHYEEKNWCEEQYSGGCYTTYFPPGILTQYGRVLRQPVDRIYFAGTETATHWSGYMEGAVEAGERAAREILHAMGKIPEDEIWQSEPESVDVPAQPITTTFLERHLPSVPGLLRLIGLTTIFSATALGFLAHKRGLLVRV
G2019S LRRK2, sequence (Q5S007 whole entry G2019S): as the sequence (Q5S007 whole entry) above, with G2019S counted along it
KIT V559D, sequence (P10721 26-976 V559D): as the sequence (P10721 26-976) above, with V534D counted along it

Structure (SMILES): C#CCN[C@@H]1CCc2ccccc21 [rasagiline]
- neuroprotective disease-modifying effects ([1]; 1 mg): possible disease-modifying effects
- neuroprotective disease-modifying effects ([1]; 2 mg dose, 1176 subjects): failed to show neuroprotective disease-modifying effects

Structure (SMILES): Oc1c2ccccc2c2c3c(cccc13)N=N2 [SP600125]
- protection in the chronic MPTP mouse model [2]: protective

Structure (SMILES): Cc1ccc(-c2ncn(-c3ccc(Nc4nccc(-c5cccc(N6CCOCC6)c5)n4)cc3)n2)cn1 [SR-3306]
- IC50 [3]: > 50 µM
- brain concentration ([4]; 4 hr): 3 µM
- brain concentration above the >90% neuroprotective concentration ([4]; 8 hr): 7 fold
- brain concentration ([4]; 24 hr): 0.23 µM
- p-c-jun levels in the ventral midbrain by ELISA ([5]; 10 mg/kg oral): no effect
- p-c-jun levels in the ventral midbrain by ELISA ([5]; 20 mg/kg oral, p< 0.01): statistically significant reduction
- p-c-jun levels in the ventral midbrain by ELISA ([5]; 30 mg/kg oral, p < 0.001): statistically significant reduction
- plasma protein binding [6]: 96%
- inhibition of LRRK2 [7]: not inhibited
- microsomal stability [8]: 28 min
- IC50 [9]: > 50 µM
- IC50 [10]: > 50 µM
- inhibition of G2019S LRRK2 [11]: not inhibited
- number of kinases with any hit [12]: 35 out of the 347
- plasma protein binding [13]: 97%
- IC50 [14]: > 50 µM
- microsomal stability [15]: 26 min
- clearance rate ([16]; 1 mg/kg i.v.): 14 mL/min/kg
- oral bioavailability (%F) ([16]; 2 mg/kg p.o. vs 1 mg/kg i.v.): 31%
- Kd [17]: < 1000 nM
- IC50 [18]: > 50 µM
- microsomal stability [19]: 30 min
- neuroprotective effect (TH-positive neurons) ([20]; 300 nM): greater than 90%
- effect on number of TH-positive neurons, compound alone ([20]; 1000 nM in the absence of MPP+): no effect compared to control
- neuroprotective effect (TH-positive neurons) ([20]; 1000 nM): greater than 90%
- protection of striatal DOPAC levels [21]: some protection
- protection of striatal dopamine levels [21]: not able to demonstrate protection
- protection of striatal homovanillic acid (HVA) levels [21]: not able to demonstrate protection
- Kd [22]: < 1000 nM
- plasma protein binding [23]: 86%
- Kd [24]: < 1000 nM
- IC50 [25]: > 50 µM
- plasma protein binding [26]: 88%
- Kd [27]: < 1000 nM
- phospho-c-jun signal by Western blot [28]: decrease in the phospho-c-jun signal
- IC50 [29]: > 50 µM
- IC50 [30]: > 50 µM
- IC50 [31]: > 50 µM
- P-glycoprotein (PGP) substrate [32]: not a P-glycoprotein (PGP) substrate
- number of p-c-jun positive cells compared to MPTP treated mice [33]: dramatic decrease (four-fold)
- IC50 [34]: > 50 µM
- IC50 [35]: > 50 µM

Structure (SMILES): N[C@@H](Cc1ccc(O)c(O)c1)C(=O)O [L-DOPA, levodopa]
- initial response rates [36]: ~90%
